Data set [1] is described as follows: Safety and tolerability in healthy subjects. It counts as in vivo, human. The gist of the method: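 Open-label, single-dose study in 12 screened healthy Chinese men, negative for hepatitis and HIV. After an overnight fast of at least 12 h, each took 600 mg orally with 240 mL water, with standardized meals at 4 and 10 h. Safety was assessed in all completers under prolonged bed rest, extended stay in the clinical unit, and enhanced clinical monitoring and nursing.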

The format of data set [2] is in vivo, human. Conditions: for AUC0-t / AUC0-∞ / MRT0-t / MRT0-∞ / t1/2: in hPBMCs, single oral dose 600 mg AZT, mean±SD, n=12; for MRT inf / MRT last / half-life: male, human, peripheral blood mononuclear cells (hPBMCs), po, 600 mg.
Data set [3] is described as follows: Plasma pharmacokinetics after a single oral dose of AZT. It counts as in vivo, human. Conditions: for Plasma concentration of the phosphorylated metabolites: after single oral dose 600 mg AZT. The gist of the method:
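Open-label study in 12 healthy Chinese men (20–28 y) after an overnight fast of at least 12 h. Each took a single 600 mg oral dose of test compound with 240 mL water, with standardized meals at 4 and 10 h. Heparinized blood (20 mL) was drawn by antecubital catheter predose and at 0.5–10 h. Plasma was stored at –20 °C and assayed by validated LC–MS/MS (C18; 0.2% formic acid/methanol), LLOQ 0.1125 pg/μL.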

For data set [4] the following is noted: liver or heart mitochondria; cited from earlier work.
Setting [5] is: single oral dose 600 mg AZT, 12 subjects.

Values joined by “and” are separate entries in the source; they are usually repeats but may differ in a detail not shown here. Equal entries are not always repeated. Where two headings read alike, the source gives them in different places.

The MRT inf is a mean duration of stay, worked out from the concentration-time curve. Broadly, the MRT last is the average time that molecules of a dose stay in the body. What is called half-life is the time in which the quantity being followed falls by half. A lower half-life goes with rapid decline. In general, AUC(0-inf) refers to total exposure, with the tail of the curve extrapolated. Low values mean less exposure, high ones more exposure. A word on the Cmax: it is the peak of the concentration-time curve. In general, Vd/F refers to the volume of distribution divided by bioavailability. As usually defined, the CL/F is clearance divided by bioavailability, as obtained after extravascular dosing.

On to `Cc1cn([C@H]2C[C@H](N=[N+]=[N-])[C@@H](CO)O2)c(=O)[nH]c1=O` [AZT, 3'-azido-3'-deoxythymidine], for which, in data set [1] (12 subjects), the “Hypersensitivity to AZT” value was “None of the 12 subjects had hypersensitivity”. Further, the Tolerability entry in data set [1] (single oral dose 600 mg AZT, 12 healthy Chinese male subjects) is listed as “well tolerated”. For the same compound, in data set [1] (setting [5]), the “Reported ADR: headache” value is “one report” and the “Reported ADR: nausea” value was “one report”. In addition, in data set [2], the AUC0-t is recorded as 0.371±0.193 ng⋅h/10^6 cell, the “AUC0-∞” value is recorded as 0.396±0.189 ng⋅h/10^6 cell, the MRT inf was determined as 14.9 ± 32.4 h and the MRT last worked out at 4.94 ± 19.3 h. For the same compound, the half-life in data set [2] is 2.49 ± 0.638 h. In data set [3] (male, human, po, 600 mg), this compound had an AUC0-t of 7050 ± 1280 ng·h/mL, an AUC(0-inf) of 7170 ± 1270 ng·h/mL, a Cmax of 3510 ± 363 ng/mL and an MRT inf of 2.4 ± 0.216 h. In data set [3] (male, human, po, 600 mg), this compound had an MRT last of 2.2 ± 0.253 h, a Vd/F of 264 ± 162 L and a half-life of 2.02 ± 0.946 h. The CL/F in data set [3] (single oral dose 600 mg AZT, mean±SD, n=12) stood at 86.092 ± 14.962 L/h.

With `Cc1cn([C@H]2C[C@H](N=[N+]=[N-])[C@@H](COP(=O)(O)OP(=O)(O)O)O2)c(=O)[nH]c1=O` [AZT-DP, AZT diphosphate], in data set [2], the AUC0-t turned out to be 0.345±0.055 ng⋅h/10^6 cell, the “AUC0-∞” value is reported as 0.615±0.161 ng⋅h/10^6 cell, the MRT0-t worked out at 0.792 ± 12.028 h and the “MRT0-∞” value was found to be 14.270 ± 6.350 h. In data set [2], this compound had a t1/2 of 8.285 ± 2.840 h. Besides, the “Plasma concentration of the phosphorylated metabolites” value (shortened to “Plasma concentration”) in data set [3] is “not present in measurable levels”.

Regarding `Cc1cn([C@H]2C[C@H](N=[N+]=[N-])[C@@H](COP(=O)(O)O)O2)c(=O)[nH]c1=O` [AZT-MP, AZT monophosphate], in data set [2], the AUC0-t is 2.548 ng⋅h/10^6 cell and 2.548±0.656 ng⋅h/10^6 cell; the “AUC0-∞” value is on record as 6.343±2.964 ng⋅h/10^6 cell; the MRT0-t turned out to be 4.190 ± 0.347 h; the “MRT0-∞” value was 18.715 ± 12.856 h. In data set [2], this compound yielded a t1/2 of 13.428 ± 9.611 h. In addition, the “Plasma concentration” value in data set [3] is “not present in measurable levels”.

Consider `Cc1cn([C@H]2C[C@H](N=[N+]=[N-])[C@@H](CO[P@](=O)(O)O[P@](=O)(O)OP(=O)(O)O)O2)c(=O)[nH]c1=O` [AZT-TP, 5′-AZT triphosphate], for which the “Detection of AZT-TP during incubation in mitochondria” value in data set [4] is on record as “No AZT-TP was detected”. In data set [2], the AUC0-t is listed as 0.223±0.043 ng⋅h/10^6 cell, the “AUC0-∞” value is given as 0.279±0.069 ng⋅h/10^6 cell, the MRT inf amounted to 6.33 ± 1.14 h and the MRT last came out at 3.87 ± 0.235 h. For the same compound, in data set [2], the half-life is 4.24 ± 0.977 h. Besides, the “Plasma concentration” value in data set [3] is given as “not present in measurable levels”.

The record behind these values is paper PMC4788712 (Acta Pharmaceutica Sinica. B, 2015).
